# PMI act hi M6P: increases human PMI activity with near-saturating mannose 6-phosphate; P34949; activation factor at 20 µM; hit rate 0.34% among 190,000; coupled PMI enzyme assay, resazurin fluorescence, 20 min; hits give high values; 1 = untreated enzyme, 0 = substrate-free blank; AID 1216;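 active means activation factor of 2 or more at 20 µM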
# Target sequence (P34949 whole entry, looked up): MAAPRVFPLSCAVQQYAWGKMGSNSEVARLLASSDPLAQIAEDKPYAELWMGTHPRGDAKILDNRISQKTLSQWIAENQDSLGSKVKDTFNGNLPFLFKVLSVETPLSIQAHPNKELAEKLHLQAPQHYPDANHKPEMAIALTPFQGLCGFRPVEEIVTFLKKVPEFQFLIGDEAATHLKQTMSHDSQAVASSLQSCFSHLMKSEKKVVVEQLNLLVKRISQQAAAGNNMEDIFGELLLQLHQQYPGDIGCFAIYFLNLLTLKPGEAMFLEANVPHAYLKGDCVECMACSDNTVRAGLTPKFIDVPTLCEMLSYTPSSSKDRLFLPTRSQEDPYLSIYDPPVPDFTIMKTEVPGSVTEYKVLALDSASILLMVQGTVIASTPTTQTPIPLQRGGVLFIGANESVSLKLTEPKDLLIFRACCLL
#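 Test system – human PMI in coupled enzyme assay · Timing – 20 min incubation at room temperature · Detection – Diaphorase-driven resazurin-to-resorufin fluorescence, excitation 544, emission 590 nm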
# HCT116 bCat-KO: beta-catenin-lacking colon tumor cell growth suppression; HCT116 beta-catenin knockout viability, CellTiter-Glo, 60 h; hits give low values; viability, % at 10 µM; hit rate 1.5% among 140,000; AID 818;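 active means viability at or under a set limit, the compound median less 4 SD, cut at about 6% in these data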
# Lmaj promast: inhibitors of Leishmania major promastigote growth | Leishmania major promastigotes, resazurin fluorescence viability | inhibition, % at 10 µM | hit rate 9% among 200,000; in the data active means inhibition above about 50%;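 further: promastigotes grown with compound for 44 hours at 28 °C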
# HCT116 PTEN-null: PTEN-deleted cell growth suppression; viability, % at 10 µM; hit rate 1.2% among 140,000; AID 827; HCT116 PTEN-null viability, CellTiter-Glo, 60 h; hits give low values;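 active means viability at or below a set limit, 4 SD under the median of all tested compounds, cut at about 3.7% in these data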;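 further: PTEN knockout HCT116 line with beta catenin targeted HCT116 as companion control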
# PMI activator: activators of human phosphomannose isomerase; P34949; purified human PMI, coupled resazurin fluorescence, 20 min; hits give high values; 1 = vehicle control, 0 substrate-free wells; activation factor at 20 µM; hit rate 0.005% among 190,000; AID 1214;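 active means activation factor of 2 or more at 20 µM, relative to plate controls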
# A number is an active result; . = inactive; / = no result shown. The list is not random: actives were taken first. Their share in the collection is about 9.6%.
SMILES,PMI act hi M6P,HCT116 bCat-KO,Lmaj promast,HCT116 PTEN-null,PMI activator
Cc1[nH]nc2c1C(c1ccc(F)cc1)C(C#N)=C(N)O2 (stereo not given),.,.,.,.,.
COc1ccc(N(C(=O)CCC(=O)Nc2cc(C)on2)C(C(=O)NC2CCCC2)c2ccco2)cc1 (stereo not given),.,/,.,/,.
CCCc1cc(=O)[nH]c(SCc2cc(Cl)ccc2OC(F)F)n1,.,.,.,/,.
CCn1cc(C(=O)OCC(=O)c2cc(C)n(-c3ccccc3F)c2C)c(=O)c2ccc(C)nc21,.,.,53,.,.
COc1ccc(OC)c(C(=O)c2ccc(C(=O)Nc3cccc4ccccc34)cc2)c1,.,.,55,.,.
O=C(COC(=O)c1cncc(Br)c1)NCCC1=CCCCC1,.,.,.,.,.
CC(=O)Nc1ccc(NC(=O)CCCc2c[nH]c3ccccc23)cc1,.,/,.,/,.
CCNC(=O)/C=C1\NC(C)(C)Cc2c1ccc1ccccc21,.,.,100.4,.,.
CC(C)n1c(/C=C/c2ccccc2)nc2ccccc21,.,.,50,.,.
COc1ccc(F)cc1C(=O)C1CCCN(Cc2c[nH]c3ccccc23)C1 (stereo not given),.,/,.,/,.
O=C(N1CCCCCC1)n1c(Cc2ccccc2)nc2ccccc21,.,.,63,.,.
CCOC(=O)C1CCN(C(=O)c2cccc(NS(=O)(=O)c3ccc(F)c(F)c3)c2)CC1,.,/,.,/,.
CCOC(=O)c1cc(C#N)c(N2CCCC2)nc1-c1ccccc1,.,.,.,.,.
Cc1cc(C(=O)N/N=C/c2cc(Br)ccc2OC(=O)c2ccc(Br)cc2)n[nH]1,.,.,98.3,.,.
Cc1c(C(=O)O)cccc1-c1ccc(/C=N/Nc2ccc(Br)cc2)o1,2.2,.,.,.,.
Cc1[nH]c2ccccc2c1CN1CCc2ccccc2C1,.,2.2,100,2.7,.
COc1ccc(OC)c(CNC(=O)C2CCN(S(C)(=O)=O)CC2)c1,.,/,.,/,.
CCc1ccc(-c2nc(CN3CCC(C(=O)N4CCN(c5ccccc5)CC4)CC3)c(C)o2)cc1,.,2.0,82,2.4,.
CC(C)NC(=S)N1CCN(C/C=C/c2ccccc2)CC1,.,/,.,/,.
O=C(Oc1ccccc1)c1cccc2cccnc12,.,3.3,94,1.7,.
COc1ccc2[nH]c(=O)c(CN(C(=O)c3ccco3)C3CCCCC3)cc2c1,.,.,94,.,.
N#Cc1c(NC(=O)c2ccccc2Cl)n(Cc2ccccc2)c2nc3ccccc3nc12,.,.,.,.,.
CCn1c(=O)cc(SCC(=O)Nc2ccc(C)cn2)c2ccccc21,.,/,.,/,.
CC(C)=CCC/C(C)=C/CC(C)(C)CNCCN1CCNCC1,.,1.1,100.4,1.2,.
CN1CCN(c2ncnc3c2c(-c2ccccc2)cn3-c2ccc(F)cc2)CC1,.,/,58,/,.
SMILES,PMI act hi M6P,HCT116 bCat-KO,Lmaj promast,HCT116 PTEN-null,PMI activator
C/C(=N\NC(=O)Cc1c[nH]c2ccccc12)c1ccc2ccccc2c1,.,/,54.6,/,.
CSc1ccc(OC2CCN(Cc3ccccc3)CC2)cc1,.,.,94,.,.
COc1ccc(-c2cc(C(F)(F)F)nc(N3CCN(C)CC3)n2)cc1OC,.,.,85,.,.
COc1ccc(CCNC(=O)CN2CCC(C)CC2)cc1OC,.,.,.,.,.
C=CCn1c(O)c(N=NC(=S)Nc2cccc(OC)c2)c2ccccc21,.,.,98,.,.
Cc1cccc(NC(=O)CSc2nnc(-c3ccco3)c(-c3ccco3)n2)c1,.,/,68,/,.
Cc1cccc(-c2nc(Nc3ccc(N4CCOCC4)cc3)c3ccccc3n2)c1,.,.,74,.,.
CCOc1ccc(CN2CCN(Cc3nc(C(C)C)cs3)CC2CCO)cc1 (stereo not given),.,/,81,/,.
Brc1cccc(OCCN2CCCCC2)c1,.,.,96,.,.
c1ccc(N2CCN(Cc3cnc(N4CCOCC4)s3)CC2)cc1,.,/,.,/,.
COc1ccc(N2CCN(C(c3cc(OC)ccc3OC)c3nnnn3CC3CCCO3)CC2)cc1 (stereo not given),.,0.9,.,0.7,.
CC(C)CN(CC(C)C)c1ccc(/C=N/n2cnnc2)cc1[N+](=O)[O-],.,/,.,/,.
CCOc1ccc2nc(NC3=NCN(Cc4ccco4)CN3)nc(C)c2c1,.,/,/,/,.
COC(=O)C1=C(C)N(c2ccc(C(=O)OC)cc2)C(=O)C1,.,.,.,.,.
COc1ccc(CCNC(=O)Cn2cc(C(F)(F)F)cc(Cl)c2=O)cc1OC,.,.,.,.,.
COc1ccccc1C(=O)Nc1ccc(C)cc1C(=O)c1ccccc1,.,.,.,.,.
CCCCCc1nc2c(C#N)c(-c3ccc(Cl)cc3)ccn2n1,.,.,.,.,.
CCOc1ccccc1NC(=O)C(=O)NCCC1=CCCCC1,.,/,.,/,.
COc1ccc(-c2csc(C3=C(O)CN(C(C)C)C3=N)n2)cc1OC,.,/,72,/,.
CC(Oc1ccc(Cl)cc1Cl)C(=O)Nc1ccc(N2CCN(C)CC2)cc1 (stereo not given),.,.,100,.,.
CNc1ccc(/C=C2\COc3ccccc3C2=O)cc1[N+](=O)[O-],.,.,.,.,.
Cc1ccc(N2C(=O)CC(Sc3ccccc3C(=O)O)C2=O)cc1C (stereo not given),.,/,.,/,.
COc1ccc(/C=C/C(=O)OCC(=O)c2c(C)[nH]c3ccccc23)cc1OC,.,.,.,.,.
c1ccc(Nc2nc(-c3ccncc3)cs2)cc1,.,.,.,.,.
Cc1ccc(COc2ccccc2C(=S)N2CCCC2)cc1,.,/,75.7,/,.
SMILES,PMI act hi M6P,HCT116 bCat-KO,Lmaj promast,HCT116 PTEN-null,PMI activator
Oc1ccc(Nc2nc(N3CCCC3)c3ccccc3n2)cc1,.,2.0,100,1.8,.
N#Cc1ccccc1Sc1ccccc1C(=O)N1CCOCC1,.,.,.,.,.
CN(C)c1nc(N(C)C)nc(N(C#N)CN2C(=O)c3ccccc3C2=O)n1,.,.,.,.,.
Cc1cc(O)c(/C=N/Nc2cccc(Cl)c2)c(=O)o1,2.5,.,94,.,.
COc1ccccc1NCc1ccc([N+](=O)[O-])s1,.,.,60,.,.
CSc1ccc(CN2CCN(C3CCCC3)C(CCO)C2)cc1 (stereo not given),.,/,62.2,/,.
COc1ccc(-c2[nH]c(-c3cccc(OC)c3)nc2SCC(=O)NC2CCCC2)cc1,.,.,58,.,.
S=C(NCc1ccc(Cl)cc1)NC1CCN(Cc2ccccc2)CC1,.,/,80,/,.
CC1=NOC(=O)/C1=C/c1ccc(-c2ccc(Cl)cc2)o1,.,.,100,.,.
COCCOCCn1c(/C=C/c2ccccc2)nc2ccccc21,.,/,63,/,.

# High-throughput results: PubChem BioAssay, several laboratories
